# Assays:
# [1] = Population pharmacokinetic model; type: in vivo, human
# Method in brief: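 Whole blood sampled 0–12 h post-dose and assayed by chemiluminescent microparticle immunoassay. Compartment models with first-order absorption; between-subject variability exponential, log-normal; categorical covariates as fractional change. Precision from 1000 bootstrap replicates (median, 95% percentile).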
# [2] = metabolites excreted through the biliary route; cited from earlier work
smiles,measurement,setting,value
"C=CC[C@@H]1/C=C(\C)C[C@H](C)C[C@H](OC)[C@H]2O[C@@](O)(C(=O)C(=O)N3CCCC[C@H]3C(=O)O[C@H](/C(C)=C/[C@@H]3CC[C@@H](O)[C@H](OC)C3)[C@H](C)[C@@H](O)CC1=O)[C@H](C)C[C@@H]2OC [tacrolimus, Tacrolimus]",magnitude of BSV on CL/F,[1]; after inclusion of covariates,37%
same,magnitude of BSV on V/F,[1]; after inclusion of covariates,76.7%
same,"Individual base model estimated apparent clearance CL/F, mean",[1]; extensive metabolizers (CEMCYP3A5),45.0 L/h
same,"Individual base model estimated apparent clearance CL/F, mean",[1]; intermediate metabolizers (CIMCYP3A5),29.5 L/h
same,"Individual base model estimated apparent clearance CL/F, mean",[1]; poor metabolizers (CPMCYP3A5),19.8 L/h
same,magnitude of BSV on CL/F,[1]; before inclusion of covariates,46.6%
same,magnitude of BSV on V/F,[1]; before inclusion of covariates,83.2%
same,increase in CL/F compared to cPMCYP3A5,[1]; cEMCYP3A5,~2 fold
same,Typical value of CL/F,"[1]; cEMCYP3A5, final model",44.3 L.hr^1
same,increase in CL/F compared to cPMCYP3A5,[1]; cIMCYP3A5,~1.5 fold
same,Typical value of CL/F,"[1]; cIMCYP3A5, final model",28.6 L.hr^1
same,Typical value of CL/F,"[1]; cPMCYP3A5, final model",19.7 L.hr^1
same,"BSV CL/F - η1, between-subject variability, estimate",[1]; final model,37.0 CV%
same,"BSV CLp/F - η3, between-subject variability, estimate",[1]; final model,48.6 CV%
same,"BSV V/F - η2, between-subject variability, estimate",[1]; final model,76.7 CV%
same,"BSV ka - η4, between-subject variability, estimate",[1]; final model,69.4 CV%
same,"Lag time - θlag, estimate",[1]; final model,0.828 h
same,"Residual variability, proportional error - ε1, estimate",[1]; final model,9.00
same,"ka - θka, absorption rate, estimate",[1]; final model,4.21 h⁻¹
same,Vd/F,"[1]; human, whole blood, oral",234 L
same,clearance,"[1]; human, whole blood, oral, 2.5 mg",328 mL/min
same,clearance,"[1]; human, whole blood, oral, 3.9 mg",477 mL/min
same,clearance,"[1]; human, whole blood, oral, 5.7 mg",738 mL/min
same,"BSV V/F - η2, bootstrap median",[1]; nonparametric bootstrap n=1000,76.0 CV%
same,"BSV ka - η4, bootstrap median",[1]; nonparametric bootstrap n=1000,68.6 CV%
same,"Lag time - θlag, bootstrap median",[1]; nonparametric bootstrap n=1000,0.830 h
same,"Residual variability, proportional error - ε1, bootstrap median",[1]; nonparametric bootstrap n=1000,8.90
same,"V/F - θV/F, bootstrap median",[1]; nonparametric bootstrap n=1000,231 L
same,"Vp/F - θVp/F, bootstrap median",[1]; nonparametric bootstrap n=1000,404 L
same,"ka - θka, bootstrap median",[1]; nonparametric bootstrap n=1000,4.14 h⁻¹
same,"CL/F - θCL/F, bootstrap median","[1]; nonparametric bootstrap n=1000, poor metabolizers",19.6 L/h
same,parent drug remaining unchanged,[2],less than 1%

# Source: article PMC6105387 (Journal of clinical pharmacology, 2018)
